Screening data: PubChem BioAssay, The Scripps Research Institute Molecular Screening Center
This is a sample that favours compounds with a hit; in the whole collection about 2.1% have one here.
VIM-2 inh: blocks Pseudomonas aeruginosa VIM-2 metallo-beta-lactamase; actives 0.89% (n = 290,000); purified VIM-2, nitrocefin hydrolysis, epi-absorbance fluorescence; AID 1527; inhibition, % at 5.6 µM;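 active = inhibition above the mean of all tested compounds plus 3 SD, cutoff set per screening run, cut at about 7.5% in these data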;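 also: red hydrolysis product quenches plate fluorescence so inhibitors raise well fluorescence; 0% = enzyme with DMSO and 100% = DMSO without enzyme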
MsrA inhibitor: inhibits bovine methionine sulfoxide reductase A. purified bovine MsrA, absorbance read-out. inhibition, % at 15.5 µM. actives 0.75% (n = 360,000);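 also: 0% = vehicle wells with enzyme and 100% = reference inhibitor wells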
bovine MsrA act: activators of bovine methionine sulfoxide reductase A. purified bovine MsrA, absorbance read-out. activation, % at 10.6 µM. actives 0.3% (n = 360,000); in the data active = activation above about 7.5%;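 also: 0% = vehicle and 100% = reference activator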
PKA-R1A act: activates the PKA-R1A holoenzyme complex | P00514+P68181 | PKA-R1A dissociation, Cy5-IP20 fluorescence polarization; scaled: DMSO 0%, 113 µM cGMP 100% | activation, % at 11.4 µM | actives 0.083% (n = 340,000) | AID 504707;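 active = percent activation above the mean of all tested compounds plus 3 SD, cut at about 19% in these data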;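 also: higher means more PKAc released from R1A so a rise in polarization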
PKA-R2B act: activates the human PKA-R2B holoenzyme complex; P22694+P31323; PKA-R2B holoenzyme dissociation, Cy5-IP20 fluorescence polarization; R2B truncated from residue 108, S112A mutant; 0% DMSO only, 100% 113 µM cGMP; activation, % at 11.4 µM; actives 0.079% (n = 340,000);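 active = activation above a cutoff set at the mean over all compounds plus 3 SD, cut at about 18% in these data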;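 also: higher means more holoenzyme dissociation and a rise in polarization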
Target sequence (P31323 whole entry, looked up, other chains not shown, the tested form may be a part): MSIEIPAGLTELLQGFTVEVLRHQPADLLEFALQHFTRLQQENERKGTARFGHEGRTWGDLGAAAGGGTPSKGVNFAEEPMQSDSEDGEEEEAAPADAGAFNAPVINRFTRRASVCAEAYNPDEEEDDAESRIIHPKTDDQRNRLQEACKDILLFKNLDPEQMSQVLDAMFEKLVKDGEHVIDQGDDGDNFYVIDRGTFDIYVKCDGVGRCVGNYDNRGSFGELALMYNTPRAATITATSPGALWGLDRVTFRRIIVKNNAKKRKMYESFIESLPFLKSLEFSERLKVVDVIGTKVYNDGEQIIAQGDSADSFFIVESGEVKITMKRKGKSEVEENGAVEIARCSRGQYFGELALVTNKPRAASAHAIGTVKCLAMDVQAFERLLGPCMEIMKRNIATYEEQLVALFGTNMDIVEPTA
IMP-1 inh: inhibitors of Pseudomonas aeruginosa IMP-1 metallo-beta-lactamase. purified IMP-1, nitrocefin hydrolysis, epi-absorbance fluorescence. AID 1556. inhibition, % at 5.6 µM. actives 0.45% (n = 290,000);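 active = inhibition above the mean plus 3 SD of all compounds in the same screening run, cut at about 4.5% in these data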;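 also: 0% = IMP-1 with DMSO and 100% = DMSO wells lacking enzyme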
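Assay system: purified IMP-1; Quantity: IMP-1 0.2 nM before substrate addition; Medium: HEPES buffer pH 7.1 with ZnSO4 and Brij 35; Incubation: 15 min enzyme–compound preincubation, then 25 min nitrocefin reaction, 25 °C; Signal: fluorescence quenching readout, ex 480/em 530 nm; Controls: DMSO with and without IMP-1; Repeats: singlicate testing.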
MsrA inh confirm: bovine MsrA inhibition, confirmed. shares compounds with MsrA inhibitor. purified bovine MsrA, absorbance read-out. inhibition, % at 15.5 µM. actives 41% (n = 2,300). AID 651822;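 also: coupled to thioredoxin reductase with NADPH and selenocystamine and DMSO as substrate; 0% = vehicle only and 100% = full effect of reference inhibitor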
The depositor's hits bear a star; nt = no result shown; ! = repeats disagree. Rule as the data show it, unless noted: active = inhibition above about 4.5%; inactive = the rest.

SMILES	VIM-2 inh	MsrA inhibitor	bovine MsrA act	PKA-R1A act	PKA-R2B act	IMP-1 inh	MsrA inh confirm
CC(=O)Nc1ccc(Nc2c3c4c(cccc4n(C)c2=O)C(=O)c2ccccc2-3)cc1	-1	1	-14	-6	-13	0	nt
COc1ccccc1/C=N/NC(=O)CN(C1=NS(=O)(=O)c2ccccc21)c1ccccc1	-4	6.1*	-9	-2	-1	-4	1
O=c1oc2ccccc2c(NCc2ccc(Cl)cc2)c1[N+](=O)[O-]	0	1	-1	-4	-3	-3	nt
N#CC(=Nc1cccc(F)c1)C1=C(O)c2ccccc2C1=O	nt	5.2*	-9	nt	nt	nt	4
COc1ccccc1C(=O)Nc1cccc(S(=O)(=O)N2CCCC2)c1	-1	0	-2	1	-5	-3	nt
Cc1ccccc1OCCN1C(=O)C(=O)c2cccc(C)c21	-1	0	0	-3	5	-2	nt
Cc1cc(NS(=O)(=O)c2ccc(NC(=O)c3cnc4sccn4c3=O)cc2)nc(C)n1	0	1	-5	4	0	-2	nt
CCOC(=O)c1c(-c2ccc3ccccc3c2)csc1NC(=O)CCCC(=O)O	nt	-2	-1	-2	-13	nt	nt
O=C(O)c1ccc(N/N=C/c2ccc3nccnc3c2)cc1	0	4.8*	-8	-5	2	-3	3
CC(C)(C)c1ccc(C(=O)Nc2ccc3c(c2)C(=O)NC3=O)cc1	-1	0	-1	0	2	-2	nt
COc1ccc(NC(=O)CN(C)C(=O)/C=C/c2cn(-c3ccccc3)nc2-c2ccc(C)cc2)cc1	nt	4.9*	-4	-6	-6	nt	3
Oc1ccc(/C=N/Nc2ccc(Cl)nn2)cc1O	0	4.9*	-10	4	9	-2	4
Cc1ccc(C2(c3noc(CN4CCC(C(=O)N5CCOCC5)CC4)n3)CCCC2)cc1	-3	4.7*	-1	0	3	-2	0
O=C(O)c1ccc(N/N=C/c2ccncc2)cc1	-3	5.7*	-6	-5	0	-2	4
COc1cccc(/C=C/C(=O)Nc2ccc3[nH]c(=O)[nH]c3c2)c1	-4	3	-3	4	8	-2	nt
COc1ccc2cc3cc(C(=O)NCc4ccco4)oc3nc2c1	-1	4.8*	-3	-2	-7	-2	2
COc1ccc(/C=N/NC(=O)c2[nH]c3ccc(C)cc3c2-c2ccccc2)c(C(=O)O)c1OC	-4	6.2*	-5	-1	-20	-3	4
COc1ccc(-c2cc(C(F)(F)F)nc(-n3cc(Br)cn3)n2)cc1	0	1	-13	-9	-3	0	nt
O=c1ccoc2ccccc12	nt	0	-2	nt	nt	nt	nt
Cc1nc2c(C)cccn2c1/C(O)=C1\C(=O)C(=O)N(CCN(C)C)C1c1ccco1 (stereo unspecified)	1	4.7*	-9	-6	-3	-2	0
CCOCCn1c(=NC(=O)CSCC(=O)Nc2cc(C)on2)sc2cc(OC)ccc21	0	6.3*	-3	-4	-3	2	2
NS(=O)(=O)c1ccc2nc(NC(=O)c3ccc(Br)o3)sc2c1	-3	4.8*	-3	-1	0	-1	5.7*
C/C(=N\NC(=S)Nc1cccc(C)c1)c1cc2ccccc2o1	-1	2	1	-11	-4	-1	nt
O=[N+]([O-])c1ccc(C2CCCC/C2=N/OCc2ccccc2F)c([N+](=O)[O-])c1 (stereo unspecified)	0	9.2*	-3	4	-7	-1	6.9*
Oc1ccccc1C1=Nc2ccccc2N=C(c2ccco2)C1	-2	4.7*	-4	1	-11	-1	2
SMILES	VIM-2 inh	MsrA inhibitor	bovine MsrA act	PKA-R1A act	PKA-R2B act	IMP-1 inh	MsrA inh confirm
O=C1Nc2ccccc2C(=O)N2c3ccccc3NC(=O)C12 (stereo unspecified)	nt	0	-1	nt	nt	nt	nt
C[C@@H]1CN([C@@H](C)CO)C(=O)CCCn2cc(nn2)CO[C@H]1CN(C)C(=O)Nc1ccc(C(C)(C)C)cc1	nt	-1	nt	nt	nt	nt	nt
Cc1nn(-c2ccccc2)c(N2CCCC2)c1/C=N/NC(=O)c1cc(-c2cccnc2)nc2ccccc12	-3	4.7*	-11	-3	-2	-4	1
COCC(=O)N(C)[C@H]1C[C@H]2c3[nH]c4ccccc4c3CCN2C(=O)[C@H]1[C@H](C)O	nt	1	-1	-2	-11	nt	nt
CC(=O)NC(c1ccc(F)c(F)c1)c1nc(-c2ccncc2)cs1 (stereo unspecified)	nt	0	-4	nt	nt	nt	nt
COc1ccc(N2CCN(C(=O)c3cc4c(C)nc5ccccc5c4o3)CC2)cc1	4	-1	-3	-11	2	0	nt
COc1ccc(NC(=O)N(C)C[C@H]2OCCCC[C@H](C)Oc3ccc(NC(=O)Nc4cccc5ccccc45)cc3C(=O)N([C@@H](C)CO)C[C@H]2C)cc1	nt	2	nt	nt	nt	nt	nt
Oc1ccc(/C=N/NC(=S)Nc2cccnc2)c(O)c1	0	7.0*	-5	-8	-7	-3	5.2*
COCCN1C(=O)COc2ccccc2C1C(=O)NC(C)(C)C (stereo unspecified)	nt	0	1	nt	nt	nt	nt
N#Cc1cccc(C(=O)Nc2ccccc2C(=O)NC2CC2)c1	nt	-1	-2	-3	-3	nt	nt
O=C(NCCc1ccc(F)cc1)c1coc(=O)c(Br)c1	0	6.0*	3	5	-3	-1	4.8*
Fc1cccc(/C=N/Nc2cc(N3CCOCC3)ncn2)c1	-1	4.9*	-3	9	1	-2	3
Cn1c(SCc2ccccc2)nc(C(F)(F)F)cc1=O	-1	-1	-2	-1	2	-2	nt
CCOC(=O)C(=CNc1ccc(C#N)cc1)C(=O)OCC	0	7.1*	-8	-9	-10	-1	5.5*
COc1cccc(/C=C2\Oc3cc(OCC(=O)N4CCC[C@H]4C(=O)O)ccc3C2=O)c1	-1	5.7*	-3	1	-2	-1	5.9*
CCOC(=O)[C@]12CCCC=C1N(Cc1ccc3c(c1)OCO3)C(=O)[C@H](CC(=O)NCC13CC4CC(CC(C4)C1)C3)C2	nt	0	1	nt	nt	nt	nt
CCn1c(C)nc2cc(C(=O)N/N=C/c3ccc(OC)c(O)c3)ccc21	-3	7.5*	-6	-7	-9	-3	4.7*
C[C@H](O)[C@@H]1C(=O)N2CCc3c([nH]c4c(-c5ccccc5)cccc34)[C@@H]2C[C@@H]1N(C)C(=O)Nc1ccccc1	nt	-1	nt	nt	nt	nt	nt
CC1(C)CC(N2CCN(CCO)CC2)=CC(=S)N1	1	5.8*	0	1	-6	-2	6.1*
Cc1cc(C)cc(Nc2ccc([N+](=O)[O-])nc2[N+](=O)[O-])c1	-2	19*	-1	3	-9	-2	17*
